Measured values as given in ChEMBL document CHEMBL2202995, “Synthesis and SAR study of 4,5-diaryl-1H-imidazole-2(3H)-thione derivatives, as potent 15-lipoxygenase inhibitors” (Bioorg Med Chem, 2012).

How the values were obtained:
[1] = test system: Radical scavenging activity; assay: Antioxidant activity of compound assessed as DPPH radical scavenging activity by colorimetric method; format: functional
Procedure, shortened: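 DPPH colorimetric scavenging assay: DPPH solution mixed with an equal volume of compound dissolved in ethanol, several dilutions tested, ethanol as control. After 30 min at room temperature, absorbance read at 517 nm. IC50 obtained by regression analysis of the mean values.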

[2] = Inhibition of soybean 15-LOX assessed as peroxide level by DMAB-MBTH method; set-up: species or system Glycine max
Procedure, shortened: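 Soybean lipoxygenase (SLO, 40,000 units/mL, 25 µL) and compound in ethanol preincubated 5 min at room temperature in 50 mM phosphate buffer pH 7.0; ethanol-only control. Reaction started with linoleic acid substrate in ethanol/100 mM KOH. After 7 min, 50 mM DMAB in 100 mM phosphate pH 7.0 was added, then MBTH/hemoglobin in phosphate pH 5.0, as colorimetric peroxide read-out.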

| Structure (SMILES) | IC50 [1] [µM] | IC50 [2] [µM] |
| --- | --- | --- |
| Cc1nc(N2CCN(C)CC2)nc2c1Nc1ccccc1S2 |  | 34.2 |
| S=c1[nH]c(-c2ccccc2)c(-c2ccc(Cl)cc2)[nH]1 | 30.3 | 24.9 |
| COc1ccc(-c2nc(SC)[nH]c2-c2ccc(Cl)cc2)cc1 | > 250 | > 250 |
| CC(Cc1ccc(O)c(O)c1)C(C)Cc1ccc(O)c(O)c1 (stereo not given) [NORDIHYDROGUAIARETIC ACID] | 6.2 |  |
| COc1ccc(-c2nc(S)[nH]c2-c2ccc(OC)cc2)cc1 | 15.5 | 14.7 |
| COc1ccc(-c2[nH]c(=S)[nH]c2-c2ccccc2)cc1 | 87.4 | 13.7 |
| COc1ccc(-c2[nH]c(=S)[nH]c2-c2ccc(N(C)C)cc2)cc1 | 15.2 | 9.4 |
| S=c1[nH]c(-c2ccccc2)c(-c2ccccc2)[nH]1 | 49.2 | 15.2 |

Further lines, results first:

| IC50 [1] [µM] | IC50 [2] [µM] | Structure (SMILES) |
| --- | --- | --- |
| 49 | 136 | CSc1ccc(-c2[nH]c(=S)[nH]c2-c2ccc(F)cc2)cc1 |
| 107 | 62 | S=c1[nH]c(-c2ccc(Cl)cc2)c(-c2ccc(Cl)cc2)[nH]1 |
| 143 | 23.4 | Fc1ccc(-c2[nH]c(=S)[nH]c2-c2ccc(F)cc2)cc1 |
| 57.2 | 11 | COc1ccc(-c2[nH]c(=S)[nH]c2-c2ccc(F)cc2)cc1 |
| 90 | 5.7 | CSc1ccc(-c2[nH]c(=S)[nH]c2-c2ccccc2)cc1 |
| 15.9 | 22.3 | CN(C)c1ccc(-c2[nH]c(=S)[nH]c2-c2ccc(Cl)cc2)cc1 |
| 21.2 | 19.7 | CSc1ccc(-c2[nH]c(=S)[nH]c2-c2ccc(Cl)cc2)cc1 |
| 14 | 4.7 | COc1ccc(-c2[nH]c(=S)[nH]c2-c2ccc(Cl)cc2)cc1 |
